Measured values of several laboratories.
Each line is one published result; the experiments were not run side by side.

| SMILES | system | setting | measurement | result |
| --- | --- | --- | --- | --- |
| C=CC(=O)N1CC2CC(n3nc(-c4ccc(C(=O)Nc5ccccn5)cc4)c4c(N)ncnc43)CC2C1 (stereo not drawn) | male Wistar rat, plasma | oral, 10 mg/kg | AUC(0-t) | 2730 ng·h/mL |
| CCNc1ccnc(Nc2cccc(-c3cccnc3)c2)n1 | PAMPA | 50 nM, 30 min | Papp | 2200 ×10⁻⁶ cm/s |
| Cc1cn2nc(-c3cc(=O)n4cc(N5CCNC6(CC6)C5)ccc4n3)cc(C)c2n1 | cynomolgus monkey, plasma | – | fraction unbound | 0.15 |
| c1ccc(C2CCN(c3nc(-c4ccn[nH]4)nc4ccccc34)C2)nc1 (stereo not drawn) | PAMPA | 10 µM, 3 h, pH 7.4 | Papp | 41.5 ×10⁻⁶ cm/s |
| CC[C@H](C)Nc1ccnc(Nc2cccc(-c3cccnc3)c2)n1 | PAMPA | 50 nM, 30 min | Papp | 2000 ×10⁻⁶ cm/s |
| N#CC1CCCN(c2nc(-c3ccccn3)nc3ccccc23)C1 (stereo not drawn) | PAMPA | 10 µM, 3 h, pH 7.4 | Papp | 22.4 ×10⁻⁶ cm/s |
| CCOC(=O)[C@@]12C[C@@H]1[C@@H](n1ccc3c(NC)nc(C#Cc4ccc(Cl)s4)nc31)[C@H](O)[C@@H]2O | male Sprague-Dawley rat, plasma | intravenous, 0.5 mg/kg | AUC(0-t) | 27.6 ng·h/mL |
| CCn1ncc2c(N3CCC(c4ccccn4)C3)nc(-c3ccccn3)nc21 (stereo not drawn) | PAMPA | 10 µM, 3 h, pH 7.4 | Papp | 30.2 ×10⁻⁶ cm/s |
| CCc1cc(C(=O)NC)c2nccc(N3CCc4c(cc(Cn5ccnc5)cc4-c4cn(C)nc4C(F)(F)F)C3=O)c2c1 | male Sprague-Dawley rat, plasma | oral, 100 mg/kg, single dose | AUC(0-inf) | 37300 ng·h/mL |
